Bioassay records (PubChem BioAssay)
This is a sample that favours compounds with a hit; in the whole collection about 2% have one here.
LEDGF integ inh: blockers of LEDGF/p75-dependent integrase strand transfer – biochemical, TR-FRET, high throughput, primary screen; HIV-1 integrase (with human LEDGF/p75); inhibition, % at 3.7 µM; AID 743269, 2014; hit rate 0.64% among 370,000; TR-FRET IN-LEDGF/p75 DNA integration, Eu/Cy5;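 active = inhibition above the screen-wide mean plus 3 SD, cut at about 13% in these data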;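 also: signal is the Cy5 over europium emission ratio at 671 and 618 nm; 0% = plate median of compound wells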
MBD2 inh: inhibitors of MBD2 binding to methylated DNA, primary screen, biochemical, TR-FRET, DNA-binding domain, human | Methyl-CpG-binding domain protein 2 (Homo sapiens), Q9UBB5 | MBD2 binding to methylated oligonucleotide | inhibition, % at 4.4 µM | hit rate 0.31% among 370,000 | AID 686964, 2013; in the data active = inhibition above about 13%
Target sequence (Q9UBB5 whole entry, looked up, the tested form may be a part): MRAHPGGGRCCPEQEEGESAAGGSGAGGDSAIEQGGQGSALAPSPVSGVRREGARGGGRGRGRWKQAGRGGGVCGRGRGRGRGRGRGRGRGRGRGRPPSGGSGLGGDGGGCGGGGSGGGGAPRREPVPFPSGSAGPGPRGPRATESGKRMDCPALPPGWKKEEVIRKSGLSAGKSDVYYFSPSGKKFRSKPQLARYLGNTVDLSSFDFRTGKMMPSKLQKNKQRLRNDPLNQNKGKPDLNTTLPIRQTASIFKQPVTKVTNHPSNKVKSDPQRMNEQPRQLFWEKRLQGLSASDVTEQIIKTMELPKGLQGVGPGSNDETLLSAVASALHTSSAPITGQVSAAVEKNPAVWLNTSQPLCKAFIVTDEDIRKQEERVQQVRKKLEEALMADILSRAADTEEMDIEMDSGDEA
ARFGAP1 inh: inhibitors of rat ARFGAP1 GAP activity, primary screen, biochemical, fluorescence polarization, GDP tracer | hit rate 0.26% among 360,000 | Arfgap1-stimulated ARF1 GTP hydrolysis, GDP FP detection | inhibition, % at 16.5 µM;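 active = inhibition above a per-plate limit, mean inhibition of low control wells plus 3 SD, cut at about 25% in these data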;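 also: 0% = DMSO wells with enzyme and 100% = wells lacking Arfgap1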
Target sequence (Q62848 1-136 limits assumed): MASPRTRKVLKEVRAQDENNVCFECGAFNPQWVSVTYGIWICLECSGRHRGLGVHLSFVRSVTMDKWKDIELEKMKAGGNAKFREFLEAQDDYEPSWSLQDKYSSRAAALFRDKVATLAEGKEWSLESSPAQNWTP
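Material: rat Arfgap1 GAP domain (His6, aa 1-136), purified enzyme. Also added: human ARF1(Δ1-17)-GTP substrate. Compound dosing: 16.5 µM single point, 1.26% DMSO. Timing: enzyme reaction 120 min at 25 °C after 20 min preincubation. Signal: GDP detection by fluorescence polarization. Read-out basis: percent inhibition of GAP-stimulated GDP formation, scaled between DMSO and no-Arfgap1 medians.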
UHRF1 MBD2 ctr: UHRF1 methylated DNA binding inhibitors, primary screen, counter-screen for MBD2 inhibitor project, biochemical, TR-FRET, human UHRF1, single concentration; UHRF1 binding to methylated oligo; inhibition, % at 4.4 µM; hit rate 0.75% among 370,000; AID 687016, 2013; in the data active = inhibition above about 21%;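 also: UHRF1 SRA domain binding a hemimethylated CpG hairpin DNA probe; 0% = median of test compound wells and 100% = reference inhibitor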
ASAP1 inh: inhibitors of human ASAP1 ArfGAP activity, primary screen, biochemical, fluorescence polarization. ASAP1-stimulated ARF1 GTP hydrolysis, GDP FP detection. inhibition, % at 16.5 µM. hit rate 0.19% among 360,000; in the data active = inhibition above about 25%;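 also: 0% = vehicle with enzyme and substrate and 100% = no enzyme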
TCR-CD3 inh: inhibitors of human TCR-CD3 interaction, primary screen, biochemical, fluorescence, TAMRA-labeled TCR probe. hit rate 0.37% among 360,000. T-cell receptor (TCR). inhibition, % at 9.4 µM; in the data active = inhibition above about 19%;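 also: recombinant mutant TCR 2C K166C tagged with TAMRA read by polarization; 0% = receptor in buffer alone and 100% = receptor with positive control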
An asterisk follows results filed as active.

For C[C@@]12C(=O)N(CC3CC3)CC(=O)N1[C@H](C1CC1)[C@@H]1C(=O)N(c3ccccc3)C(=O)[C@@H]12 the results were LEDGF integ inh -1, MBD2 inh -3, ARFGAP1 inh 1, UHRF1 MBD2 ctr 39*, ASAP1 inh -2 and TCR-CD3 inh -6.
Screening CCC(CC)C(C(=O)NCc1ccccc1)N(C)Cc1ccc(Cl)c(Cl)c1 (configuration not stated) returned LEDGF integ inh -2, MBD2 inh -3, ARFGAP1 inh 2, UHRF1 MBD2 ctr 1, ASAP1 inh -5 and TCR-CD3 inh -2.
`CC1=C/C(=C\c2ccc(Br)o2)C(=O)O1` gave LEDGF integ inh 11, MBD2 inh 16*, ARFGAP1 inh -8, UHRF1 MBD2 ctr 53*, ASAP1 inh 1 and TCR-CD3 inh 9.
`O=C(N/N=C/c1cc2c(cc1Cl)OCO2)c1cccc(Br)c1` gave LEDGF integ inh -1, MBD2 inh 2, ARFGAP1 inh -9, UHRF1 MBD2 ctr 39*, ASAP1 inh -7 and TCR-CD3 inh -1.
Screening Cc1n[nH]c(C)c1CCC(=O)N/N=C/C=C/c1ccccc1 returned LEDGF integ inh -3, MBD2 inh -3, ARFGAP1 inh -9, UHRF1 MBD2 ctr 88*, ASAP1 inh 11 and TCR-CD3 inh -6.
Screening COc1ccc(/C=C/C(=O)NC(=S)Nc2cc([N+](=O)[O-])ccc2O)cc1OC returned LEDGF integ inh -1, MBD2 inh 2, ARFGAP1 inh -31, UHRF1 MBD2 ctr -1, ASAP1 inh -6 and TCR-CD3 inh 50*.
CN(C(=O)CCc1nnc(CCCCc2ccccc2)o1)C1CC(C)(C)NC(C)(C)C1 was read as LEDGF integ inh 3, MBD2 inh 7, ARFGAP1 inh 1, UHRF1 MBD2 ctr 46*, ASAP1 inh 7 and TCR-CD3 inh -5.
Screening N#CCN(C(=O)COC(=O)CCCNC(=O)c1ccc(Cl)cc1)c1ccccc1 returned LEDGF integ inh 1, MBD2 inh 0, ARFGAP1 inh 2, UHRF1 MBD2 ctr 50*, ASAP1 inh 0 and TCR-CD3 inh -4.
C[C@@H]1CN([C@@H](C)CO)C(=O)CCCn2cc(nn2)CO[C@H]1CN(C)C(=O)NC1CCCCC1 was read as LEDGF integ inh -4, MBD2 inh 8, ARFGAP1 inh 0, UHRF1 MBD2 ctr 21*, ASAP1 inh -10 and TCR-CD3 inh 6.
`COc1ccccc1-c1noc2c1C(=O)N(Cc1cn(-c3ccccc3)nn1)CC2` gave LEDGF integ inh 7, MBD2 inh -1, ARFGAP1 inh 6, UHRF1 MBD2 ctr 3, ASAP1 inh 12 and TCR-CD3 inh -6.
For Oc1ccccc1Oc1ncc(Br)c(Cl)n1 the results were LEDGF integ inh 1, MBD2 inh 8, ARFGAP1 inh -4, UHRF1 MBD2 ctr 22*, ASAP1 inh 16 and TCR-CD3 inh 6.
For Cc1cc(NC(=O)C2CC2)ncc1NC(=O)c1ccccn1 the results were LEDGF integ inh -2, MBD2 inh 2, ARFGAP1 inh -8, UHRF1 MBD2 ctr 22*, ASAP1 inh 8 and TCR-CD3 inh 4.
`CC1(C(=O)Nc2ccc3c(c2)OCCO3)CCC(=O)N1C1CCN(Cc2ccccc2)CC1` (configuration not stated) gave LEDGF integ inh 0, MBD2 inh -4, ARFGAP1 inh 10, UHRF1 MBD2 ctr -1, ASAP1 inh 13 and TCR-CD3 inh -1.
`Cc1ccc(NC(=O)c2sc3nc[nH]c(=O)c3c2C)c(C)c1` gave LEDGF integ inh -1, MBD2 inh 7, ARFGAP1 inh 6, UHRF1 MBD2 ctr 23*, ASAP1 inh 6 and TCR-CD3 inh -2.
C/C=C(\C)C(=O)OC1CC(C)(C)C[C@H]2C3=CC[C@@H]4[C@@]5(C)CCC(O[C@@H]6O[C@@H](C(=O)O)[C@@H](O)C(O[C@@H]7OC[C@H](O)[C@@H](O)[C@@H]7O[C@@H]7OC(CO)C(O)[C@@H](O)[C@@H]7O)C6O[C@@H]6OC(CO)C(O)C(O)C6O)[C@@](C)(CO)[C@@H]5CC[C@]4(C)[C@]3(C)CC(O)[C@@]12CO (some centres not stated) was read as LEDGF integ inh 26*, MBD2 inh -1, ARFGAP1 inh -19, UHRF1 MBD2 ctr 5, ASAP1 inh 0 and TCR-CD3 inh 9.
For C=CCN1[C@H](C#N)[C@@H](c2ccccc2)[C@H]1CO the results were LEDGF integ inh -6, MBD2 inh 5 and UHRF1 MBD2 ctr 0.
Cc1ccccc1S(=O)(=O)N1CCCc2nc(-c3ccc(Br)cc3)ccc21 was read as LEDGF integ inh 2, MBD2 inh 3, ARFGAP1 inh -8, UHRF1 MBD2 ctr -1, ASAP1 inh 4 and TCR-CD3 inh 3.
`O=C1CS/C(=N/N=C/c2ccncc2)N1` gave LEDGF integ inh 1, MBD2 inh -6, ARFGAP1 inh 5, UHRF1 MBD2 ctr 4, ASAP1 inh 0 and TCR-CD3 inh -2.
Screening CN(c1cccc(NC(=O)CN(c2cccc(Cl)c2)S(=O)(=O)c2ccc(Cl)cc2)c1)S(C)(=O)=O returned LEDGF integ inh -1, MBD2 inh 2, ARFGAP1 inh 9, UHRF1 MBD2 ctr 1, ASAP1 inh 5 and TCR-CD3 inh 8.
For COC(=O)c1ccc(NCN2C(=O)C3C4CCC(C4)C3C2=O)cc1 (configuration not stated) the results were LEDGF integ inh 3, MBD2 inh -1, ARFGAP1 inh 17, UHRF1 MBD2 ctr -3, ASAP1 inh 11 and TCR-CD3 inh 0.
Screening COC(=O)c1ccc2nc(C3CCCCC3)c(CC(C)(C)C)n2c1 returned LEDGF integ inh -4, MBD2 inh 0, ARFGAP1 inh 6, UHRF1 MBD2 ctr 21*, ASAP1 inh -8 and TCR-CD3 inh 4.
`Cc1cc(C)cc(C(=O)Nc2ccc(N3CCCC3)cc2)c1` gave LEDGF integ inh -3, MBD2 inh 1, ARFGAP1 inh 13, UHRF1 MBD2 ctr 47*, ASAP1 inh 4 and TCR-CD3 inh 2.
Cc1ccc(-c2c3c(nc4sc(C(N)=O)c(N)c24)CCCC3)o1 was read as LEDGF integ inh 0, MBD2 inh -5, ARFGAP1 inh 9, UHRF1 MBD2 ctr -4, ASAP1 inh -10 and TCR-CD3 inh -5.
